Tests used:
Conditions in all cases: stereoisomer not certain
OR8H1 (Homo sapiens) = OR8H1 (Homo sapiens) (UniProt Q8NGG4)
How it was run: (§1)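 Assay methods differ from source to source, frequently being transient luciferase assays in mammalian cell lines. For each receptor–molecule pair, the label responsive (active) applies when the original authors judged the measured signal statistically different from baseline, and non-responsive (inactive) applies otherwise.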

OR8H2 (Homo sapiens) = OR8H2 (Homo sapiens) (UniProt Q8N162)
How it was run: as §1

OR8H2 H120Y Y169C V284M = tested on: OR8H2 H120Y Y169C V284M
How it was run: as §1

OR8H3 (Homo sapiens) = OR8H3 (Homo sapiens) (UniProt Q8N146)
How it was run: as §1

OR8H3 = tested on: OR8H3
How it was run: as §1

OR8I2 (Homo sapiens) = OR8I2 (Homo sapiens) (UniProt Q8N0Y5)
How it was run: as §1

OR8J1 (Homo sapiens) = OR8J1 (Homo sapiens) (UniProt Q8NGP2)
How it was run: as §1

OR8J1 = tested on: OR8J1
How it was run: as §1

OR8J3 (Homo sapiens) = OR8J3 (Homo sapiens) (UniProt Q8NGG0)
How it was run: as §1

OR8J2 (Homo sapiens) = OR8J2 (Homo sapiens) (UniProt Q8NGG1)
How it was run: as §1

Measured: odorant receptor agonist call

Chain of OR8H2 (Homo sapiens) (Q8N162 whole entry): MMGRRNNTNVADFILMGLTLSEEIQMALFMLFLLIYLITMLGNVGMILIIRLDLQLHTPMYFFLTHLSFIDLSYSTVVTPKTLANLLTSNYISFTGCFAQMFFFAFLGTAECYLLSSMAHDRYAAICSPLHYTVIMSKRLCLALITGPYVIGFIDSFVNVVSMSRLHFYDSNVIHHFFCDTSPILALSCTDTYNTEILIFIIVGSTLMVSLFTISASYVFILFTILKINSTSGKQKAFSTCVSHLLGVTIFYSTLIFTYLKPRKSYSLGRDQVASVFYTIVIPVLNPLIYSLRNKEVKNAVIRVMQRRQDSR
Chain of OR8H1 (Homo sapiens) (Q8NGG4 whole entry): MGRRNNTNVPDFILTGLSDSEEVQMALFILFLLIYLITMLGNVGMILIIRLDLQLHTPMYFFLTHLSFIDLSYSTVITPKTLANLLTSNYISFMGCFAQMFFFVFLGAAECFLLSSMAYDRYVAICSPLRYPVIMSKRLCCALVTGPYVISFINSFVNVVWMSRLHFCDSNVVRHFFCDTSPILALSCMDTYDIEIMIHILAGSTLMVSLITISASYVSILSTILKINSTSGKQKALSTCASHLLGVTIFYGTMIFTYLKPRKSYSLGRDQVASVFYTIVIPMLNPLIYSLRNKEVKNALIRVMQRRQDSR
Chain of OR8J1 (Homo sapiens) (Q8NGP2 whole entry): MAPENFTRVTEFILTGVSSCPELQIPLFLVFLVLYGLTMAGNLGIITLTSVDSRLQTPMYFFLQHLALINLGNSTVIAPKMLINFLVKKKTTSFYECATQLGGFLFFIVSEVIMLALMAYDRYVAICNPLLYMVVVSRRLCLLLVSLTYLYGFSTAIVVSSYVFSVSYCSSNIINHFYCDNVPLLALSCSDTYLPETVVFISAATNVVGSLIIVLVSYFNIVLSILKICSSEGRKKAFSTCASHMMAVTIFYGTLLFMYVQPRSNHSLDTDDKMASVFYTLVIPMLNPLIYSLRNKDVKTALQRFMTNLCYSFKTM
Chain of OR8I2 (Homo sapiens) (Q8N0Y5 whole entry): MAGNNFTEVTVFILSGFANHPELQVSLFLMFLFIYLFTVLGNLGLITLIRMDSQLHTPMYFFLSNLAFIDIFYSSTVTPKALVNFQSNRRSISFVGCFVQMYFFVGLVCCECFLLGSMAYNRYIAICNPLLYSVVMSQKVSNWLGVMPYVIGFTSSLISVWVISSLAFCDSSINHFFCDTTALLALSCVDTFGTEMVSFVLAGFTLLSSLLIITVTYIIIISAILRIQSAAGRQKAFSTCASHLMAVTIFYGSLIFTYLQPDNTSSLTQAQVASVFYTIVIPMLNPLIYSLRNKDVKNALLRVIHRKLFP
Chain of OR8J3 (Homo sapiens) (Q8NGG0 whole entry): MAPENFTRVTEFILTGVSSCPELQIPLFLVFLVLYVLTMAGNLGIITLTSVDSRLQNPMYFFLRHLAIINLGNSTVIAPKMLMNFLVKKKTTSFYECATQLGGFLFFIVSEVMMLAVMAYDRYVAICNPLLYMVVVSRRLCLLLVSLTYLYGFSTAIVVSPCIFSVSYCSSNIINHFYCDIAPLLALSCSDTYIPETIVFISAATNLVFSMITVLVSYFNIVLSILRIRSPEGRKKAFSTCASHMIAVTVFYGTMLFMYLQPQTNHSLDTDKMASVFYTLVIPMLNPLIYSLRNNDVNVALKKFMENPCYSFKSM
Chain of OR8H3 (Homo sapiens) (Q8N146 whole entry): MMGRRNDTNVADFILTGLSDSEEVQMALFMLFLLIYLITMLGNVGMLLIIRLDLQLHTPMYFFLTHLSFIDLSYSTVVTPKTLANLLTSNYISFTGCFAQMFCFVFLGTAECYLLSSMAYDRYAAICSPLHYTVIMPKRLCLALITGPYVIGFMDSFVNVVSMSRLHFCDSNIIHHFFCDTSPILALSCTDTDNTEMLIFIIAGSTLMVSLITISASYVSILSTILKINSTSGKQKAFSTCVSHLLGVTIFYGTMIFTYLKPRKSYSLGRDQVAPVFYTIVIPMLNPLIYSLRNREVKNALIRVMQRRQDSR
Chain of OR8J1 (as listed by the source): as the sequence (Q8NGP2 whole entry) above, with Y120C counted along it
Chain of OR8H3 (as listed by the source): as the sequence (Q8N146 whole entry) above, with P137S counted along it
Chain of OR8J2 (Homo sapiens) (Q8NGG1 whole entry): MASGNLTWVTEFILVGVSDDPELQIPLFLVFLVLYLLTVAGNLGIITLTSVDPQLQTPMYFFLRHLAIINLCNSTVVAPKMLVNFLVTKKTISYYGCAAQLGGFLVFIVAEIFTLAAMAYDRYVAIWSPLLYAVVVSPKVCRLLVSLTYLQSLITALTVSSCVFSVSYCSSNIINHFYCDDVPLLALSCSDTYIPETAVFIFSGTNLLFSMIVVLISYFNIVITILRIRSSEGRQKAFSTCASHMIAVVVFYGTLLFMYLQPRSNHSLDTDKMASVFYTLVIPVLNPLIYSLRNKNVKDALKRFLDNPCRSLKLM

C=CCOC(=O)Cc1ccccc1
not listed: OR8J2 (Homo sapiens)
inactive: all other assays above

Cc1c([N+](=O)[O-])c(C)c([N+](=O)[O-])c(C(C)(C)C)c1[N+](=O)[O-]
not listed: OR8H2 H120Y Y169C V284M | OR8H3 | OR8J1
inactive: all other assays above

Source: the M2OR odorant receptor database
